In data set [1] the target is Nuclear receptor subfamily 1 group I member 3 (Mus musculus, UniProt O35627, F171A). The following applies: HEK293, mouse.
Data set [2] concerns the target T1, Nuclear receptor subfamily 1 group I member 3 (Mus musculus, UniProt O35627, T350M). Kind of data set: Enhancement of steroid receptor coactivator 1 binding to mouse CAR T350M mutant […] at 10 uM by yeast two-hybrid assay. The class given is cell-based. Summed up:
(§1)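 Yeast two-hybrid: yeast expressing wild-type or mutant mouse CAR LBD plus SRC-1 or NCoR, selected on SD medium lacking Leu and Trp. Pooled colonies treated with DMSO or test chemical for 3.5 h. β-Galactosidase normalized to cell density. SRC-1 reference: wild-type + DMSO = 100. NCoR reference: 10 µM androstenol = 100. Mean ± SD, two independent determinations, each in triplicate.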

In data set [3] the target is T2, Nuclear receptor subfamily 1 group I member 3 (Mus musculus, UniProt O35627, Y336A). As to the kind of experiment: Enhancement of steroid receptor coactivator 1 binding to mouse CAR Y336A mutant […] at 10 uM by yeast two-hybrid assay. The class given is cell-based. Summed up:
as §1

Data set [4] has as its target T3, Nuclear receptor subfamily 1 group I member 3 (Mus musculus, UniProt O35627, L253F). As to conditions: HEK293, mouse, read-out: Activity.
Data set [5] concerns the target Nuclear receptor subfamily 1 group I member 3 (Mus musculus, UniProt O35627, F171L). As to the kind of experiment: Activation of mouse CAR F171L mutant expressed in HEK293 cells at 10 uM by mammalian one-hybrid assay. The class given is cell-based. As to conditions: read-out: Activity. The method in brief: (§2)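 GAL4-DBD fused to mouse CAR LBD (residues 118-358), wild-type or point mutant, cotransfected with UASx4-tk-luc reporter and pCMVβ into HEK293 cells. Cells were exposed to final 1 µM, 2 µM or 10 µM test chemical, or 0.1% v/v DMSO, for 24 h after transfection. Luciferase was normalized to β-galactosidase and set against empty GAL4 vector (=1.0). Mean ± standard deviation, three independent experiments.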

Data set [6] addresses T3, Nuclear receptor subfamily 1 group I member 3. Kind of data set: Effect on nuclear co-repressor receptor binding to mouse CAR L253F mutant […] at 10 uM by yeast two-hybrid assay. As to conditions: read-out: Activity. The class given is cell-based. The method in brief:
(§3)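 Yeast expressing wild-type or mutant mouse CAR LBD plus NCoR, selected on SD plates lacking leucine and tryptophan. Pooled colonies treated with DMSO or compound for 3.5 h. β-Galactosidase activity normalized to cell density. Reference is 10 µM androstenol (=100). Mean ± SD of two independent determinations, each in triplicate.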

Data set [7] concerns the target T2, Nuclear receptor subfamily 1 group I member 3. Kind of data set: Activation of mouse CAR Y336A mutant expressed in HEK293 cells at 10 uM by mammalian one-hybrid assay. The class given is cell-based. The following applies: hek293, 10 µM. Summed up: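 GAL4 DBD fused to mouse CAR LBD (residues 118-358), wild type or point mutant, cotransfected with UASx4-tk-luc reporter and pCMVβ into HEK293 cells. Cells cultured with DMSO (0.1% v/v) or compound (final 1, 2 or 10 µM). Lysed 24 h post-transfection. Luciferase normalized to β-galactosidase, expressed relative to empty GAL4 vector (=1.0). Mean ± SD, three independent experiments.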

Data set [8] concerns the target Nuclear receptor subfamily 1 group I member 3 (Mus musculus, UniProt O35627, H213A). As to conditions: HEK293, mouse, read-out: Activity.
Data set [9] addresses T4, Nuclear receptor subfamily 1 group I member 3 (Mus musculus, UniProt O35627, N175A). Kind of data set: Decrease in steroid receptor coactivator 1 binding to mouse CAR N175A mutant […] at 10 uM by yeast two-hybrid assay. The class given is cell-based. As to conditions: read-out: Activity. Summed up: (§4)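 Yeast expressing wild-type or mutant mouse CAR LBD plus SRC-1, selected on SD plates lacking leucine and tryptophan. Pooled colonies treated with DMSO or compound for 3.5 h. β-Galactosidase activity normalized to cell density. Reference is wild-type CAR + SRC-1 with DMSO (=100). Mean ± SD of two independent determinations, each in triplicate.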

Data set [10] concerns the target T2, Nuclear receptor subfamily 1 group I member 3. The following applies: HEK293, mouse, read-out: Activity.
Data set [11] concerns the target T5, Nuclear receptor subfamily 1 group I member 3 (Mus musculus, UniProt O35627).
T5 sequence (O35627 whole entry): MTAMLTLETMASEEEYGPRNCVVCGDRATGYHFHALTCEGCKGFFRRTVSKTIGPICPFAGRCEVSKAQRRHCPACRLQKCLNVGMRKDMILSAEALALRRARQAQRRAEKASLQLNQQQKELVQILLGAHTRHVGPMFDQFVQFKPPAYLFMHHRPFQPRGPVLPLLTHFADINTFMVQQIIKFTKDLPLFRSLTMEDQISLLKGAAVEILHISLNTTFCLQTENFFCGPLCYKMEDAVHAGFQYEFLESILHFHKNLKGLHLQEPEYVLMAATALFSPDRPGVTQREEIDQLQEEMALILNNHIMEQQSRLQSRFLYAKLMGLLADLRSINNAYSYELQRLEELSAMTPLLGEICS
Kind of data set: Increase in nuclear co-repressor receptor binding to wild type mouse CAR expressed in HEK293 cells at 10 uM by yeast two-hybrid assay. The following applies: hek293, 10 µM.

Data set [12] has as its target T1, Nuclear receptor subfamily 1 group I member 3. Kind of data set: Activation of mouse CAR T350M mutant expressed in HEK293 cells at 2 uM by mammalian one-hybrid assay. The class given is cell-based. As to conditions: hek293, 2 µM. The method in brief:
as §2

In data set [13] the target is Nuclear receptor subfamily 1 group I member 3 (Mus musculus, UniProt O35627, L212A). As to the kind of experiment: Enhancement of steroid receptor co-activator 1 binding to mouse CAR L212A mutant […] at 2 uM by yeast two-hybrid assay. The class given is cell-based. Summed up:
as §1

Data set [14] deals with T4, Nuclear receptor subfamily 1 group I member 3. Kind of data set: Effect on nuclear co-repressor receptor binding to mouse CAR N175A mutant […] at 1 uM by yeast two-hybrid assay. The class given is cell-based. As to conditions: read-out: Activity. The method in brief:
as §3

For data set [15], the target named is Nuclear receptor subfamily 1 group I member 3 (Mus musculus, UniProt O35627, L353A). As to the kind of experiment: Effect on nuclear co-repressor receptor binding to mouse CAR L353A mutant […] at 1 uM by yeast two-hybrid assay. The class given is cell-based. As to conditions: read-out: Activity. Summed up:
as §3

Data set [16] deals with T2, Nuclear receptor subfamily 1 group I member 3. As to the kind of experiment: Decrease in steroid receptor coactivator 1 binding to mouse CAR Y336A mutant […] at 1 uM by yeast two-hybrid assay. The class given is cell-based. The following applies: read-out: Activity. The method in brief: as §4
Data set [17] deals with Nuclear receptor subfamily 1 group I member 3 (Mus musculus, UniProt O35627, I252L). As to the kind of experiment: Enhancement of steroid receptor coactivator 1 binding to mouse CAR I252L mutant […] at 1 uM by yeast two-hybrid assay. The class given is cell-based. Summed up:
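Yeast two-hybrid assay. Yeast co-expressing wild-type or mutant mouse CAR LBD and the SRC-1 partner were selected on SD plates lacking leucine and tryptophan. Random colonies were pooled and amplified, then treated with DMSO or test chemical for 3.5 h. β-galactosidase activity was normalized to cell density and set relative to wild-type mCAR + SRC-1 with DMSO (=100). Mean ± standard deviation of two determinations, each in triplicate.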

Data set [18] has as its target Nuclear receptor subfamily 1 group I member 3 (Mus musculus, UniProt O35627, S251L). As to the kind of experiment: Effect on nuclear co-repressor receptor binding to mouse CAR S251L mutant […] at 1 uM by yeast two-hybrid assay. The class given is cell-based. The following applies: read-out: Activity. The method in brief: as §3

Each structure is given as a SMILES string.

T3 sequence (O35627 whole entry L253F, the tested form may be a part): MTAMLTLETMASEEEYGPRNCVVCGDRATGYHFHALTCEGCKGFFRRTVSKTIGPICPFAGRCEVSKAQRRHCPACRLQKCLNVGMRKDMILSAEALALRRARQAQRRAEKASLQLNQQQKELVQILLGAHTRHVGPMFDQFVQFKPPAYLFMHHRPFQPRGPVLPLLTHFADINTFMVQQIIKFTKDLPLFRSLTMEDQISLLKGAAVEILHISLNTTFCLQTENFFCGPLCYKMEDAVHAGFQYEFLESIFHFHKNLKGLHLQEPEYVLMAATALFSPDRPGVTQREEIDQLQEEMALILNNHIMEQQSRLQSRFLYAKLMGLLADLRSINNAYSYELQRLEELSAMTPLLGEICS
T2 sequence (O35627 whole entry Y336A): as the sequence (O35627 whole entry L253F, the tested form may be a part) above, with F253L, Y336A counted along it
T4 sequence (O35627 whole entry N175A, the tested form may be a part): as the sequence (O35627 whole entry L253F, the tested form may be a part) above, with N175A, F253L counted along it
T1 sequence (O35627 whole entry T350M, the tested form may be a part): as the sequence (O35627 whole entry L253F, the tested form may be a part) above, with F253L, T350M counted along it
Chain of Nuclear receptor subfamily 1 group I member 3 (Mus musculus, UniProt O35627, H213A) (O35627 whole entry H213A, the tested form may be a part): as the sequence (O35627 whole entry L253F, the tested form may be a part) above, with H213A, F253L counted along it
Chain of Nuclear receptor subfamily 1 group I member 3 (Mus musculus, UniProt O35627, F171A) (O35627 whole entry F171A): as the sequence (O35627 whole entry L253F, the tested form may be a part) above, with F171A, F253L counted along it
Chain of Nuclear receptor subfamily 1 group I member 3 (Mus musculus, UniProt O35627, F171L) (O35627 whole entry F171L, the tested form may be a part): as the sequence (O35627 whole entry L253F, the tested form may be a part) above, with F171L, F253L counted along it
Chain of Nuclear receptor subfamily 1 group I member 3 (Mus musculus, UniProt O35627, I252L) (O35627 whole entry I252L, the tested form may be a part): as the sequence (O35627 whole entry L253F, the tested form may be a part) above, with I252L, F253L counted along it
Chain of Nuclear receptor subfamily 1 group I member 3 (Mus musculus, UniProt O35627, S251L) (O35627 whole entry S251L): as the sequence (O35627 whole entry L253F, the tested form may be a part) above, with S251L, F253L counted along it
Chain of Nuclear receptor subfamily 1 group I member 3 (Mus musculus, UniProt O35627, L353A) (O35627 whole entry L353A): as the sequence (O35627 whole entry L253F, the tested form may be a part) above, with F253L, L353A counted along it
Chain of Nuclear receptor subfamily 1 group I member 3 (Mus musculus, UniProt O35627, L212A) (O35627 whole entry L212A): as the sequence (O35627 whole entry L253F, the tested form may be a part) above, with L212A, F253L counted along it

The molecule `COc1ccccc1CC(CC(=O)Cc1ccccc1)OC` (stereo unspecified) gave an activity at 10 µM in [1] below 50%. Also, the Activity in data set [2] is on record as above 50%; in data set [3] it was above 150%. Moreover, in data set [4], the inhibition at 10 µM is at least 50%.
Take `COc1ccc(C(=O)CCCc2ccccc2)cc1`: the activity at 10 µM in data set [5] and in [6] was below 50% each time.
On to `COc1ccc(C(c2ccc(OC)cc2)C(Cl)(Cl)Cl)cc1` [METHOXYCHLOR], for which the Activity in data set [7] is recorded as below 50%. The inhibition at 10 µM in [8] and in data set [9] was at least 50% each time. Further, in [6], the activity at 10 µM is below 50%.
As for `C[C@]12CC[C@@H](O)C[C@@H]1CC[C@@H]1[C@@H]2CC[C@]2(C)C=CC[C@@H]12` [ANDROSTENOL], the inhibition at 10 µM was below 50% in [10], at least 50% in [8] and at least 50% in data set [4]. The same molecule returned an FC in data set [11] of 49.
Turning to `Clc1ccccc1C(c1ccccc1)(c1ccccc1)n1ccnc1` [CLOTRIMAZOLE], the Activity in [12] is given as above 100%; in data set [13], “>= 50%”.
Take `Clc1cnc(Oc2ccc(Oc3ncc(Cl)cc3Cl)cc2)c(Cl)c1`: the activity at 1 µM in data set [14], in [15] and in data set [18] was below 50% each time. In [16], the inhibition at 1 µM is at least 50%. In addition, in [17], the Activity result is listed as “>= 50%”.

Source of the values: ChEMBL document CHEMBL1152300, “Ligand specificity of constitutive androstane receptor as probed by induced-fit docking and mutagenesis” (J Med Chem, 2008).
